Activity calls are given as the source filed them. The calls are words filed in the database; no cut-off is given here.
Tests used:
MeWo [1] = experiment: Cytotoxicity against human MeWo cells assessed as cell viability at 10 uM after 48 hrs by MTT assay relative to vehicle-treated control; format: functional; conditions: read-out: Activity
How it was run: (§1)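 MeWo melanoma cells (DMEM, 10% FBS, 2 mM L-glutamine, penicillin/streptomycin 100 µg/mL) grown 48 h with or without compound. Washed twice in Locke's solution (HEPES pH 7.6), then MTT 250 µg/mL for 90 min. Screening at 10 µM fixed concentration against untreated control. Concentration–response: mean + S.D. of 8–16 replicates from 4 separate experiments.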

Tubulin (Homo sapiens) [2] = molecular target: T1, Tubulin (Homo sapiens) (UniProt P68371+Q9H4B7+P0DPH7+P68366+Q13509+Q71U36+P04350+Q3ZCM7+P07437+P68363+Q9BQE3+Q6PEY2+Q13885+Q9BVA1+Q9BUF5); experiment: Inhibition of alpha-tubulin polymerization in human MeWo cells at 3 X IC50 after 16 hrs by immunofluorescence microscopic analysis; format: cell-based
How it was run: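 MeWo cells on glass coverslips, drug-treated at 3× IC50, 16 h per the legend (24 h in methods). Stained with anti-tubulin (1:1000, 20 min RT), Alexa 488 secondary and nuclear dye, imaged at 63× oil. Representative of three experiments.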

MeWo [3] = experiment: Antitubulinic activity in human MeWo cells assessed as blockade in G2/M phase at 3 X IC50 after 16 hrs by propidium iodide staining-based FACS analysis; format: functional, cell-based
How it was run: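 MeWo cells (DMEM, 10% FBS, 2 mM L-glutamine, pen/strep) exposed 16 h to vehicle or compound. Washed once in PBS, then fixed in ice-cold 30:70 PBS/EtOH and held at −20 °C before DNA-content flow cytometry. Histograms shown are representative of three separate experiments.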

Tubulin (Homo sapiens) [4] = molecular target: T1, Tubulin (Homo sapiens); experiment: Inhibition of alpha-tubulin polymerization in human MeWo cells at 3 X IC50 after 16 hrs by Western blot analysis in presence of paclitaxel; format: cell-based
How it was run: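 MeWo cells in flasks, treated 16 h at 3× IC50 or left untreated. Trypsinised and lysed 10 min at RT in hypotonic buffer (20 mM Tris-HCl pH 6.8, 1 mM MgCl2, 2 mM EGTA, 0.5% NP-40, protease inhibitors) containing paclitaxel. Equal protein centrifuged 13000 rpm, 15 min. Pellet (polymerized) and supernatant (free) α-tubulin compared by SDS-PAGE/western blot, chemiluminescence. Three experiments; CA-4 positive control.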

[5] = Cytotoxicity against human SH-SY5Y cells assessed as cell viability after 48 hrs by MTT assay; format: functional, cell-based
How it was run: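 SH-SY5Y neuroblastoma cells in 50% DMEM/50% F-12 with 10% FBS, treated 48 h across a concentration range. Viability by MTT: cells washed twice in Locke's solution (pH 7.6), then 90 min with MTT 250 µg/mL. Mean + S.D. of 8–16 replicates from 4 separate experiments.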

MeWo [6] = experiment: Cytotoxicity against human MeWo cells assessed as cell viability after 48 hrs by MTT assay; format: functional, cell-based; how it was run: as §1

Row | SMILES | viability at 10 µM (MeWo [1]) | further results
1 | O=C(/C=C(O)/C=C/c1ccc(O)cc1)c1ccc(O)cc1 | 77% | –
2 | COc1cc(/C=C/c2cc(-c3ccc(O)cc3)[nH]n2)cc(OC)c1 | 38% | inhibition (Tubulin (Homo sapiens) [2]): Active; Activity (MeWo [3]): Active; inhibition (Tubulin (Homo sapiens) [4]): Active; IC50 [5]: 10.6 µM; IC50 (MeWo [6]): 5.7 µM
3 | COc1ccc(/C=C/C(O)=C/C(=O)c2ccc(O)cc2)cc1 | 93% | –
4 | COc1cc(/C=C/c2cc(-c3ccccc3)[nH]n2)cc(OC)c1 | 90% | –
5 | COc1ccc(/C=C/c2cc(-c3ccc(O)cc3)[nH]n2)cc1 | 81% | –
6 | COc1cc(/C=C/C(O)=C/C(=O)c2ccc(O)cc2)ccc1O | 89% | –
7 | O=C(/C=C(O)/C=C/c1ccc(O)cc1)c1ccccc1 | 90% | –
8 | COc1cc(/C=C/C(O)=C/C(=O)c2ccc(O)cc2)cc(OC)c1 | 90% | –
9 | COc1cccc(/C=C/c2cc(-c3ccc(O)c(OC)c3)[nH]n2)c1 | 27% | inhibition (Tubulin (Homo sapiens) [2]): Active; Activity (MeWo [3]): Active; inhibition (Tubulin (Homo sapiens) [4]): Active; IC50 [5]: 10.6 µM; IC50 (MeWo [6]): 3.6 µM
10 | Oc1ccc(/C=C/c2cc(-c3ccccc3)[nH]n2)cc1 | 98% | –
11 | COc1cc(C(=O)/C=C(O)/C=C/c2ccc(O)cc2)ccc1O | 98% | –
12 | COc1cc(/C=C/c2cc(-c3ccc(O)cc3)[nH]n2)cc(OC)c1OC | 85% | –
13 | COc1cc(/C=C/c2cc(-c3ccccc3)[nH]n2)ccc1O | 51% | –
14 | COc1cc(C(=O)/C=C(O)/C=C/c2cc(OC)c(OC)c(OC)c2)ccc1O | 89% | –
15 | COc1cc(/C=C/C(O)=C/C(=O)c2ccc(O)cc2)cc(OC)c1OC | 85% | –
16 | COc1cc(/C=C/c2cc(-c3ccccc3)[nH]n2)cc(OC)c1OC | 89% | –

Row | SMILES | viability at 10 µM (MeWo [1]) | further results
17 | COc1cc(/C=C/c2cc(-c3ccc(O)c(OC)c3)[nH]n2)ccc1O | 36% | inhibition (Tubulin (Homo sapiens) [2]): Active; Activity (MeWo [3]): Active; inhibition (Tubulin (Homo sapiens) [4]): Active; IC50 [5]: 4 µM; IC50 (MeWo [6]): 3.7 µM
18 | COc1cc(-c2cc(/C=C/c3cc(OC)c(OC)c(OC)c3)n[nH]2)ccc1O | 75% | –
19 | COc1ccc(/C=C/C(O)=C/C(=O)c2ccc(O)c(OC)c2)cc1 | 84% | –
20 | COc1cc(/C=C/c2cc(-c3ccc(O)cc3)[nH]n2)ccc1O | 69% | –
21 | Oc1ccc(/C=C/c2cc(-c3ccc(O)cc3)[nH]n2)cc1 | 87% | –
22 | COc1cc(/C=C/C(O)=C/C(=O)c2ccccc2)cc(OC)c1OC | 93% | –
23 | COc1cc(/C=C/C(O)=C/C(=O)c2ccc(O)c(OC)c2)cc(OC)c1 | 88% | –
24 | COc1cc(/C=C/c2cc(-c3ccc(O)c(OC)c3)[nH]n2)cc(OC)c1 | 43% | inhibition (Tubulin (Homo sapiens) [2]): Active; Activity (MeWo [3]): Active; inhibition (Tubulin (Homo sapiens) [4]): Active; IC50 [5]: 11.8 µM; IC50 (MeWo [6]): 4.8 µM
25 | COc1cc(/C=C/C(=O)CC(=O)/C=C/c2ccc(O)c(OC)c2)ccc1O [CURCUMIN] | 90% | inhibition (Tubulin (Homo sapiens) [2]): Active; Activity (MeWo [3]): Active; inhibition (Tubulin (Homo sapiens) [4]): Active; IC50 [5]: 11.4 µM; IC50 (MeWo [6]): 35.5 µM
26 | COc1ccc(/C=C/C(O)=C/C(=O)c2ccccc2)cc1 | 90% | –
27 | COc1ccc(/C=C/c2cc(-c3ccccc3)[nH]n2)cc1 | 92% | –
28 | COc1cc(/C=C/C(O)=C/C(=O)c2ccccc2)cc(OC)c1 | 92% | –
29 | COc1cc(/C=C/C(O)=C/C(=O)c2ccc(O)c(OC)c2)ccc1O | 97% | –
30 | COc1cc(-c2cc(/C=C/c3ccc(O)cc3)n[nH]2)ccc1O | 95% | –
31 | COc1ccc(/C=C/c2cc(-c3ccc(O)c(OC)c3)[nH]n2)cc1 | 92% | –
32 | COc1cc(/C=C/C(O)=C/C(=O)c2ccccc2)ccc1O | 90% | –
